SMILES strings stand for the structures. About 4,400 (1.5%) of roughly 300,000 compounds were called active.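 How the source made its calls: active means mean inhibition across valid replicates above about 55% (limit read from the data); inconclusive means mean below that limit but half or more replicates reach it; inactive means mean below it, under half of replicates reach it.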 Many of the other results were omitted from the sample, so actives are more common in it than they were.

One may read the inhibition as the drop in the measured response relative to a control, in per cent.

The nature of this test: Trypanosoma cruzi replication blockers in host cells – luminescence, NIH3T3 host cells, primary screen (AID 1885).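 Further: signal also drops with host cell toxicity which is not excluded here; 0% = plate median of DMSO wells and 100% = zero luminescence signal; higher percent means less beta-gal luminescence so fewer parasites.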 As to conditions: T. cruzi beta-gal in NIH3T3, luminescence, 90 h; hits give high values; concentration not given here. The procedure, abridged: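 Test system: β-gal T. cruzi (Tulahuen C4) inside NIH/3T3 cells / Quantity: 5,000 cells/well / Measured by: luminescence from GalScreen with 0.05% NP40, read after 60 min / Medium: DMEM plus 2% FBS / Measure: parasite load inhibition, % / Reagent: Tulahuen C4 trypomastigotes, 5000/well / Schedule: co-culture of at least 90 h after 3 h attachment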
As for `Cc1cccc(NC(=O)c2sc(-c3ccccc3)nc2-c2ccc([N+](=O)[O-])cc2)c1`, the inhibition was 55.5% (active).

With `CCC(=O)Nc1ccc(C(=O)Nc2cccc(OC)c2)cc1`, the inhibition was -19% (inactive).

`COc1ccc(C(=O)NCC(c2ccco2)N2CCc3ccccc32)cc1OC` (stereo unspecified): the inhibition was 5.94% (inactive).

Regarding `COc1ccc(F)cc1S(=O)(=O)NCC(c1ccc2c(c1)OCO2)N1CCN(C)CC1` (stereo unspecified), the inhibition was -3.53% (inactive).

In the case of `COc1ccccc1NC(=O)CN1CCN(S(=O)(=O)c2ccc(Br)cc2)CC1`, the inhibition is 8.31% (inactive).

In the case of `CCOC(=O)c1ccc(NC(=O)c2ccc(NC(=O)C3CCCO3)cc2)cc1` (stereo unspecified), the inhibition was 3.02% (inactive).

Take `C/C(=N\NC(=O)Cc1ccc(Cl)cc1)c1ccccn1`: the inhibition is 64.9% (active).

In the case of `COc1ccc(OCc2cc(C(=O)NCC3(C)COC3)no2)c(Cl)c1`, the inhibition was -0.702% (inactive).

In the case of `O=C(Nc1cccc(NC(=O)c2ccco2)c1)c1cnccn1`, the inhibition was 21.9% (inactive).

In the case of `O=C(/C=C/c1ccc(Cl)c([N+](=O)[O-])c1)c1ccc(O)cc1`, the inhibition is -0.939% (inactive).

Take `Cc1cccc(CN2CCC(CNC(=O)Nc3ccc(F)c(Cl)c3)CC2)c1`: the inhibition was 46.2% (inactive).

For `CCCCOc1ccc(CSC(=N)N)cc1[N+](=O)[O-]`, the inhibition is 38.2% (inactive).

`Cc1ccc(C2CC(c3cccc(Br)c3)n3nc(N)nc3N2)cc1` (stereo unspecified): the inhibition is 14.7% (inactive).

As for `Cc1ccc(OCCC(=O)OCC(=O)N2c3ccccc3NC(=O)C2(C)C)cc1`, the inhibition was -1.24% (inactive).

As for `COc1ccc(C(=O)NCC(=O)N/N=C/c2ccc([N+](=O)[O-])s2)cc1OC`, the inhibition is 64.6% (active).

`CCc1ccc(N2CC(C(=O)Nc3ccc(S(=O)(=O)Nc4nccs4)cc3)CC2=O)cc1` (stereo unspecified): the inhibition is -8.72% (inactive).

As to `Cc1ccc(NC(=O)c2c(NC(=O)CCC(=O)O)sc3c2CCCCC3)cc1`, the inhibition was -8.68% (inactive).

Turning to `CC1CCC2CCCCC2N1C(=O)c1cc([N+](=O)[O-])cc([N+](=O)[O-])c1` (stereo unspecified), the inhibition is 56% (active).

For `Cc1c(Cl)c([N+](=O)[O-])nn1CCCC(=O)NC(C)c1ccccc1` (stereo unspecified), the inhibition was 6.9% (inactive).

With `Cc1nnc(N/N=C/c2ccccn2)[nH]c1=O`, the inhibition is 60.9% (active).

`O=[N+]([O-])c1ccc(NCCCN2CCOCC2)c(Cl)c1`: the inhibition is 10.6% (inactive).

Turning to `O=C(CSc1ncnc2c1nnn2Cc1ccc(F)cc1)NC1CCCC1`, the inhibition is 59.1% (active).

`Clc1ccc(-c2cc(C3CCNCC3)[nH]n2)c(Cl)c1`: the inhibition is 65.5% (active).

With `O=C(CSc1cccc2cccnc12)N/N=C/c1cccnc1`, the inhibition was 64.7% (active).

Consider `CCOc1ccccc1N1CCN(C(=O)COc2ccc3c(C)cc(=O)oc3c2)CC1`, for which the inhibition was 24% (inactive).

On to `O=C(Cc1nc2ccccc2[nH]c1=O)c1ccc(Cl)cc1`, for which the inhibition is 0.565% (inactive).

For the compound `Cc1ccc(-n2nc3ccc(NC(=O)/C=C/c4ccco4)cc3n2)cc1C`, the inhibition was -97.4% (inactive).

For `c1ccc(-c2nnc(N3CCOCC3)c3ccccc23)cc1`, the inhibition was -1.66% (inactive).

As to `O=c1cnnc(Nc2ccccc2F)[nH]1`, the inhibition was -1.79% (inactive).

As to `O=C(CNC(=O)c1ccccc1Br)NCCSc1ccc(Br)cc1`, the inhibition was -2.64% (inactive).

Take `COc1cnn(-c2ccc([N+](=O)[O-])cc2)c(=O)c1Cl`: the inhibition was 7.92% (inactive).

Regarding `CC(C)c1nc(N2CCOCC2)c(C#N)c2c1COC(C)(C)C2`, the inhibition was 12.5% (inactive).

For the compound `CCc1noc(C)c1C(=O)Nc1nc(-c2ccccc2)cs1`, the inhibition was 6.55% (inactive).

With `COc1cccc(NC(=O)CN(C)C(=O)CSC(=S)N2CCCC2)c1`, the inhibition is -6.94% (inactive).

Turning to `Clc1ccc(-c2cc(-c3ccccn3)on2)c(Cl)c1`, the inhibition was 14.9% (inactive).

Regarding `O=C(CN1CCN(S(=O)(=O)c2ccc(Br)cc2)CC1)Nc1ccccc1C(=O)c1ccccc1`, the inhibition was 56% (active).

As for `O=C(CCCN1C(=O)/C(=C\c2ccco2)SC1=S)Nc1cccc2ccccc12`, the inhibition is -4.25% (inactive).

On to `COc1cccc2sc(Nc3nc(C)c(C(C)=O)s3)nc12`, for which the inhibition was 89.1% (active).

In the case of `COc1cccc(COc2ccc(N(C)S(=O)(=O)c3ccccc3)cc2)c1`, the inhibition is 9.64% (inactive).

Regarding `O=C(CSc1ncnc2c1oc1ccccc12)NC1CCCC1`, the inhibition is 9.78% (inactive).

As for `CCOc1ccc2nc(N(CCCN(C)C)C(=O)c3ccc(C(=O)c4ccccc4)cc3)sc2c1`, the inhibition is 34.6% (inactive).

In the case of `Fc1ccc2c(c1)C(c1cccnc1)=NNC(c1cccs1)=N2`, the inhibition was -7.53% (inactive).

Regarding `COc1cc(/C=C2\CCCc3c2nc2ccccc2c3C(=O)O)cc(Cl)c1O`, the inhibition is 6.47% (inactive).

For the compound `Cc1cc(NC(=O)c2ccc(F)cc2)ccc1NC(=O)c1ccco1`, the inhibition is 14% (inactive).

Turning to `CCOC(=O)c1sc(=NC(=O)c2ccc(Br)cc2)n(C)c1C`, the inhibition was -5.34% (inactive).

On to `OC(COCCC12CC3CC(CC(C3)C1)C2)CN1CCCCC1` (stereo unspecified), for which the inhibition was 62% (active).

As to `CC(C)(C)SCCNC(=O)c1cccc([N+](=O)[O-])c1`, the inhibition was -5.13% (inactive).

Turning to `O=C1C=C(c2ccc(Cl)cc2)C(=O)N1Nc1ccccc1`, the inhibition is 44.2% (inactive).

In the case of `COC(=O)C1=C(C)Nc2ncnn2C1c1cccnc1` (stereo unspecified), the inhibition is 17.7% (inactive).

With `CCN(CC(=O)Nc1c(F)cccc1F)C(=O)c1ccc(-c2ccccc2)cc1`, the inhibition is -22.3% (inactive).

`O=c1oc(/C=C/c2ccccc2)nc2ccccc12`: the inhibition is -17.7% (inactive).

For `O=C(Nc1nc2ccc([N+](=O)[O-])cc2s1)c1ccc(S(=O)(=O)N2CCCc3ccccc32)cc1`, the inhibition is 73.8% (active).

For the compound `CCc1ccccc1NC(=O)CN(c1ccc(OC)cc1OC)S(=O)(=O)c1ccccc1[N+](=O)[O-]`, the inhibition was 58.4% (active).

In the case of `Cc1cc(OCC(=O)NC2CCN(C)CC2)ccc1[N+](=O)[O-]`, the inhibition is 49.2% (inactive).

With `O=C(N/N=C/c1ccccn1)c1cccnc1`, the inhibition was 3.75% (inactive).

Regarding `NC(=O)c1ccccc1NC(=O)c1ccccc1F`, the inhibition is -8.84% (inactive).

Take `CCN(CC)c1ccc(S(=O)(=O)N2CCOCC2)cc1NC(=O)CSc1cccc[n+]1[O-]`: the inhibition was 5.13% (inactive).

For `O=S(=O)(O)Oc1c[nH]c2ccccc12`, the inhibition was -8.75% (inactive).

With `Cc1ccc(CN(Cc2cccnc2)C(=S)Nc2cccc(Cl)c2C)cc1`, the inhibition was 3% (inactive).

For the compound `O=C(CSc1n[nH]c(=O)n1-c1ccccc1)Nc1ccccc1C(F)(F)F`, the inhibition is -3.4% (inactive).

In the case of `COc1cccc(NC(=S)N(Cc2ccc(C)cc2)Cc2ccccn2)c1`, the inhibition was 78.1% (active).

For the compound `COc1cccc(COC(=O)C2CCN(S(=O)(=O)c3cccs3)CC2)c1OC`, the inhibition was 0.844% (inactive).

For the compound `COc1cc(/C=N/NC(=O)CNC(=O)c2ccncc2)ccc1OC(C)=O`, the inhibition is -4.41% (inactive).

Regarding `COc1cccc(OC)c1C(=O)Nc1sc2c(c1C(N)=O)CCCC2`, the inhibition was 9.96% (inactive).

For the compound `Oc1ccc(N=Nc2nccs2)c(O)c1`, the inhibition is 47.7% (inactive).

Regarding `Cc1nc2nc(CSc3nc4ccccc4s3)cc(=O)n2[nH]1`, the inhibition is -6.18% (inactive).

Consider `O=C1CSC(c2ccccc2)N1c1nc(-c2ccc(Cl)cc2Cl)cs1` (stereo unspecified), for which the inhibition is 28.7% (inactive).

`Cc1ccc(NC(=O)CSCC(=O)Nc2sccc2C#N)cc1`: the inhibition is -1.58% (inactive).

Consider `CC1CCN(c2ccc(-c3ccc(NC(=O)c4ccco4)cc3)nn2)CC1`, for which the inhibition is 6.55% (inactive).

Consider `Cc1cccc(-n2ncc(C#N)c2-n2cccc2)c1`, for which the inhibition was -8.8% (inactive).

Take `COc1ccc2ccccc2c1/C=N/NC(=O)c1cc(C)[nH]n1`: the inhibition was -14.2% (inactive).

For the compound `O=S(=O)(NCCc1csc(-c2ccccc2)n1)c1cccnc1`, the inhibition was 8.42% (inactive).

For `O=C(CCC1CCCN(C(=O)c2ccc(F)c(F)c2)C1)N1CCN(c2ccccn2)CC1` (stereo unspecified), the inhibition is 9.19% (inactive).

With `CCOc1ccccc1C1CC(c2ccc(Cl)cc2)Nc2nc(N)nn21` (stereo unspecified), the inhibition is 17.4% (inactive).

Turning to `CC1(c2ccccc2)NC(=O)N(CC(=O)Nc2cc(Cl)ccc2N2CCOCC2)C1=O` (stereo unspecified), the inhibition is 5.62% (inactive).

Consider `Oc1c(CN2CCN(c3ccc(F)cc3)CC2)cc(Cl)c2cccnc12`, for which the inhibition was 59.9% (active).

For `COc1ccccc1C(CNC(=O)c1cccc(NS(=O)(=O)c2ccc(Br)cc2)c1)N(C)C` (stereo unspecified), the inhibition was 0.0669% (inactive).

As for `Cc1ccc(C(=O)NNC(=O)C(C)Oc2ccc3ccccc3c2)o1` (stereo unspecified), the inhibition was -1.31% (inactive).

Take `CCN(CC)c1ccc(S(=O)(=O)N2CCCCC2)cc1NC(=O)C1=COCCO1`: the inhibition is 61% (active).

`N=c1oc2ccccc2cc1C(=O)NCc1ccccc1`: the inhibition is -12.9% (inactive).

Take `COc1ccc(C2=NN(C(C)=O)C(c3ccccc3)C2)cc1` (stereo unspecified): the inhibition was -1.39% (inactive).

Regarding `Cc1ccc(C2CC(c3cccc(C)c3)n3nc(N)nc3N2)cc1` (stereo unspecified), the inhibition was 36.3% (inactive).

`Cc1ccccc1NCC(=O)N/N=C\c1ccc([N+](=O)[O-])s1`: the inhibition is 64.6% (active).

`CCOc1ncccc1C(=O)NNC(=O)c1cccc(S(=O)(=O)Nc2ccccc2OC)c1`: the inhibition is 0.733% (inactive).

Take `O=C(CNS(=O)(=O)c1ccccc1)N1CCN(C(=O)c2ccco2)CC1`: the inhibition was -1.99% (inactive).

Turning to `COc1ccc(NC(=O)c2cc(-c3ccc(C)o3)nc3ccccc23)cc1`, the inhibition is 14.8% (inactive).

In the case of `CCN1CCN(C(c2cccnc2)c2cc(Cl)c3cccnc3c2O)CC1` (stereo unspecified), the inhibition was 57.7% (active).

On to `COc1ccc(CCNC(=O)CS(=O)(=O)Cc2nc(-c3ccc(C)cc3)oc2C)cc1OC`, for which the inhibition was 5.37% (inactive).

Regarding `OCCCNc1nc(-c2ccccc2)c2cc(Cl)ccc2n1`, the inhibition was 18.3% (inactive).

Regarding `CC(=O)Nc1cccc(C(=O)OCC(=O)Nc2nnc(-c3ccccc3)o2)c1`, the inhibition is -2% (inactive).

Take `CCOC(=O)C1=C(c2ccccc2)N=C2SCC(=O)N2C1c1ccc(O)c(OC)c1` (stereo unspecified): the inhibition was -14.5% (inactive).

The record behind these values is PubChem BioAssay AID1885 (Broad Institute, 2009).
